Source: PubChem (several laboratories)
In the library only some 2.7% were active in any assay of this set; here they are far more common.
Yeast life ext: extends the lifespan of yeast; S. cerevisiae growth with nicotinamide, OD615; deaD strain in restrictive glucose medium; inhibition of the nicotinamide effect, % at 10 µM; 130,000 compounds, 0.68% hits;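 active means inhibition above a set limit, placed 3 SD over the median of all compounds, cut at about 26% in these data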;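 further: 0% = nicotinamide-treated wells and 100% = cells grown without nicotinamide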
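Material: Modified budding yeast, DeaD strain | Medium: Restrictive glucose medium | Probe or stimulus: 1.5 mM nicotinamide | Dosing: Single dose 10 µM compound, 0.25% DMSO | Times: 48 h at 30 °C | Technique: OD615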
RAM inhibit: yeast RAM network inhibition | S. cerevisiae dse1pr::URA3 reporter, 5-FOA growth OD615, 2 d; analog-sensitive cbk1-as2 kinase mutant strain | inhibition, % at 50 µM | 190,000 compounds, 1.8% hits;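 active means inhibition above a set limit, 3 SD over mean compound inhibition, cut at about 8.4% in these data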;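 further: 0% = DMSO-only wells with no growth and 100% = 10 µM 1-NA-PP1 full growth; inhibition rescues growth on 5-FOA so higher OD means more RAM inhibition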
BB579 growth dn: yeast BB579 growth reduction in restrictive medium; inhibition, % at 10 µM; 140,000 compounds, 0.51% hits; S. cerevisiae BB579 growth, OD615, 48 h; AID 804;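 active means inhibition above a set limit, 3 SD over the mean compound inhibition, cut at about 44% in these data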
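System: Saccharomyces cerevisiae DeaD strain BB579, replicative lifespan model yeast. Buffer or medium: restrictive glucose-based CSMM-D medium. Doses: one dose, 10 µM compound with 0.25% DMSO. Timing: 4 h preincubation and 48 h exposure at 30 °C. Detection: turbidity as optical density at 615 nm. Benchmarks: amphotericin B 10 µg/mL, positive.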
SDO1 yeast rescue: compounds rescuing growth of sdo1-depleted yeast, bone marrow failure model | S. cerevisiae sdo1-depleted JHY4D growth rescue, OD600 30 h; hits give high values; pdr5 snq2 efflux-pump mutant strain | z-score at 10 µM | 140,000 compounds, 0.21% hits;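 active means z-score above 3 at both the 24 hr and the 30 hr optical density reads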;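 further: z-score against mean and SD of all compound wells on the same plate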
* marks the source's active call; other numbers are inactive results; / = no result shown.

SMILES | Yeast life ext | RAM inhibit | BB579 growth dn | SDO1 yeast rescue
CCCN(CC(=O)Nc1ccc(Cl)cc1Cl)C(=O)/C=C/c1cc(OC)ccc1OC | -2 | 11* | -24 | -0.76
COc1ccc(S(=O)(=O)N/N=c2\oc3c(OC)cccc3cc2S(=O)(=O)c2ccc(C)cc2)cc1OC | / | 11* | / | /
Clc1ccc(COn2c(-c3ccc(Cl)cc3)nc3ccccc32)cc1 | -19 | 9.1* | -48 | -1
Cc1ccc(N/C(SCc2ccccc2C)=C(/C#N)C(=O)NCc2ccco2)cc1C | -1 | 3 | -20 | 0.08
CCN(CC)c1ccc(C2CC(=O)NC3=C2C(=O)CC(C)(C)C3)cc1 (stereo not drawn) | -5 | 1 | -62 | 0.22
O=C(O)C1C(c2ccccc2)C(C(=O)Oc2ccc(O)cc2)C1c1ccccc1 (stereo not drawn) | -4 | 3 | -58 | 0.96
O=C(CCSc1nc(-c2ccco2)cc(C(F)(F)F)n1)NCCc1ccccc1 | -9 | 9.9* | -74 | -0.57
Cc1cc(NC(=O)CCCC(=O)N(c2ccccc2)C(C(=O)NC2CCCCC2)c2cccs2)no1 (stereo not drawn) | / | 4 | -5 | 0.83
O=C(NCCc1ccccc1)c1ccc(-c2ccccc2Cl)o1 | -3 | 8.6* | -41 | -0.84
C=C(C)CN(CC)C(=O)COc1ccc(S(=O)(=O)Nc2ccc(OC)cc2)cc1 | 108* | 4 | 3 | 0.58
COc1ccccc1-n1c(C)nnc1SCC(=O)Nc1cc(C)cc(C)c1 | -13 | -1 | -9 | 0.11
CCCn1c(NC(=O)C2COc3ccccc3O2)nc2ccccc21 (stereo not drawn) | -12 | 8.6* | -61 | -2.5
COc1cccc(-c2nnc3sc(-c4ccccc4)nn23)c1 | / | 8.9* | -17 | -2.1
CCCCNC(=O)c1c(N)n(/N=C/c2ccccn2)c2nc3ccccc3nc12 | -6 | 0 | -64 | -0.6
CCOC(=O)/C=C/C(=O)Nc1ccccc1-c1ccccc1NC(=O)/C=C/C(=O)OCC | 3 | 2 | -35 | -0.1
CCOC(=O)c1oc2ccccc2c1CSc1nnc(-c2ccco2)o1 | / | 3 | -24 | -2
Cn1c(CO)cnc1SCC(=O)c1ccc(Br)cc1 | / | 0 | / | /
Cc1cccc(NC(=O)c2oc3ccc(S(=O)(=O)N4CCOCC4)cc3c2C)c1C | -6 | 6 | -26 | -0.44
CN(C)C(=O)NCc1ccc(S(N)(=O)=O)cc1 | -11 | 1 | -26 | 1.4
CCc1nnc(NC(=O)CSc2nnc(-c3ccc(OC)cc3)n2C)s1 | -20 | -1 | -34 | 0.03
Cc1ccc(Sc2c(CO)c(-c3ccccc3)nn2C)cc1 | / | 0 | / | /
Cc1ccc(SCc2ccc(C(=O)Nc3ccccc3Br)cc2)cc1 | 11 | 5 | -30 | -0.71
COC(=O)/C(C#N)=C/c1c(Oc2cc(C)cc(C)c2)nc2c(C)cccn2c1=O | 2 | 9.1* | -25 | -0.99
CNC(=O)c1sccc1S(=O)(=O)Cc1c(Cl)cccc1Cl | -6 | 2 | -45 | -0.02
N#Cc1cc(-c2ccccc2)cnc1Sc1ccccc1 | -16 | 9.2* | -30 | -0.47
SMILES | Yeast life ext | RAM inhibit | BB579 growth dn | SDO1 yeast rescue
CCOc1cc(N2CCOCC2)c(OCC)cc1NC(=O)c1ccc(OC(C)C)cc1 | / | 8.8* | / | /
COc1cc(-c2nnc(SCC(=O)OC3CCCCC3)o2)cc(OC)c1OC | -11 | 9.0* | -54 | -0.3
O=C(CNc1ccccc1)N/N=C/c1c[nH]c2ccccc12 | -7 | 0 | -20 | 0.78
O=C1CC(c2cccc(Cl)c2)CC(O)=C1C=Nc1cccc(Cl)c1 (stereo not drawn) | 29* | 6 | -40 | -1.5
Cc1cc(S(=O)(=O)NCC(c2ccccc2)c2ccccc2)ccc1-n1cnnn1 | -7 | 2 | -38 | -2.2
O=C(COc1ccc(Br)cc1)NCc1ccccn1 | -15 | -1 | -18 | 0.23
O=C(Cn1cnc2c(cnn2-c2ccc(F)cc2)c1=O)N1CCN(c2ccccc2)CC1 | -7 | 4 | -17 | -0.63
CCCCCCCCCCCCCCCC(O)C(N)CO (stereo not drawn) | -10 | -1 | 100* | -0.52
CC1=C(C(=O)OCC2CCCO2)C(c2ccc(F)cc2)NC(=O)N1 (stereo not drawn) | / | 3 | / | /
CC(=O)NC(c1cccs1)c1cc([N+](=O)[O-])c2cccnc2c1O (stereo not drawn) | -4 | 0 | 80* | -0.8
CCCCC(CC)Cn1c2nc3ccccc3nc2c2c(=N)oc(C)nc21 (stereo not drawn) | 94* | 2 | -50 | -1.6
COc1cccc(-c2nc(-c3ccc4c(c3)-c3ccccc3S4(=O)=O)c(-c3ccccc3)[nH]2)c1OC | / | 9.2* | -9 | -1.3
CCCCCCOC(=O)Sc1nc2ccccc2o1 | -26 | -1 | 81* | -2
CCn1c(COc2ccccc2C)nnc1SCC(=O)N1CCC(C)CC1 | -11 | 2 | -21 | -0.9
COc1ccc(OC)c(C(=O)COC(=O)c2c(OC)cccc2OC)c1 | -11 | 1 | -30 | -1.5
COc1cccc2sc(Nc3nc(-c4ccccn4)cs3)nc12 | -4 | -1 | 88* | -2.4
CCOC(=O)c1ccccc1NS(=O)(=O)c1ccc(OCC)cc1 | -11 | 6 | -38 | -0.53
O=C(O)C1CCN(S(=O)(=O)c2ccc3c(c2)OCCCO3)CC1 | / | 2 | / | /
CCOC(=O)c1c(C)oc2c1c(C(c1cccnc1)N1CCCCC1)c(O)c1ccccc12 (stereo not drawn) | 50* | 1 | -35 | -3.2
Cc1c(C(=O)O)sc2nc(SCC(=O)Nc3ccc(S(=O)(=O)NCCCC(=O)O)cc3)[nH]c(=O)c12 | / | 2 | / | /
CC(C)Cc1ccc(C(C)C(=O)OCC(=O)c2c[nH]c3ccccc23)cc1 (stereo not drawn) | -5 | 10* | -27 | -1.4
Cc1ccc(Oc2nc3c(c(=O)n(Cc4ccccc4F)c(=O)n3C)n2C)cc1 | 3 | 1 | -35 | -2
Cc1cccc(-c2nnc3sc(-c4ccccc4C)nn23)c1 | -8 | 0 | 44* | -3.1
CCN(CC)S(=O)(=O)c1cc(NC(=O)C(C)N(C)CC(=O)Nc2c(C)cccc2C)ccc1C (stereo not drawn) | -4 | 2 | -20 | -0.26
CCc1cccc(CC)c1NC(=S)NCCc1c(C)[nH]c2ccc(C)cc12 | -1 | 7 | 32 | -1.5
CC(=O)Nc1ccc2c(c1)nc(CN1CCCC1)n2C | -8 | 0 | -46 | 0.07
COC(=O)c1ccccc1NC(=S)NC(=O)COc1ccc(C(C)C)cc1 | 3 | 9.2* | -25 | 0
Cc1noc(C)c1COc1ccc(C(=O)Nc2ccccc2)cc1 | / | 4 | / | /
CCN1C(=O)N[C@H](c2ccc(Br)cc2)C(C(C)=O)=C1C | 40* | 0 | -20 | 0.3
Cc1nn(-c2ccc(F)cc2)c2sc(C(=O)O)cc12 | -9 | 1 | 43* | 0.73
